Source: ChEMBL document CHEMBL4007432, “Discovery and characterization of novel CYP1B1 inhibitors based on heterocyclic chalcones: Overcoming cisplatin resistance in CYP1B1-overexpressing lines” (Eur J Med Chem, 2017)

How the values were obtained:
Cytochrome P450 1B1 [1] = biological target: T1, Cytochrome P450 1B1 (Homo sapiens, UniProt Q16678); experiment: Inhibition of human liver CYP1B1 expressed in Saccharomyces cerevisiae YY7 microsomal membranes using 7-ethoxyresorufin as substrate after 10 mins by fluorescence assay
T1 sequence (Q16678 whole entry): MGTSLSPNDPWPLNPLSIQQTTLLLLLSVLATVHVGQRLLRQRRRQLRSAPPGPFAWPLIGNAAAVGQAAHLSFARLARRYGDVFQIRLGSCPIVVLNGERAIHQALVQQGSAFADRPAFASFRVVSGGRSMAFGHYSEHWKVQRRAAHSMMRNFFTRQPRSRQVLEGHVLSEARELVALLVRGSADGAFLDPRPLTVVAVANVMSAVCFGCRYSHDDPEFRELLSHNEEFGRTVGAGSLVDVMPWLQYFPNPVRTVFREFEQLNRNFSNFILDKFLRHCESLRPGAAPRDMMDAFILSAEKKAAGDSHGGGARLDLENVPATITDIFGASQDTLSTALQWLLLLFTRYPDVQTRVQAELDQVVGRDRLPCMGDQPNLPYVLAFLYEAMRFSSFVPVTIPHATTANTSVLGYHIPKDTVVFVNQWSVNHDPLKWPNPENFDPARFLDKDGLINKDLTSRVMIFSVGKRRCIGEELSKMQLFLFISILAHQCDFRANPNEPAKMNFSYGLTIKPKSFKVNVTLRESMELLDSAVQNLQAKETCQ
Method in brief: (§1)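 Yeast microsomes (YY7 strain carrying human reductase) held 0.5 pmol CYP with an NADP+/glucose-6-phosphate/G6PDH regenerating system in KPi. Fluorogenic substrate per isoform: 7-ER, CEC, EOMCC or DBF. Six serial 1:20 dilutions were tested, DMSO ≤0.5%. Reactions ran 10 min at 37 °C and were stopped with Tris-acetonitrile. Endpoint fluorescence (530/590 nm for resorufin) was fitted by 4-parameter sigmoid. Triplicate, ≥3 experiments.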

Cytochrome P450 1A1 = biological target: T2, Cytochrome P450 1A1 (Homo sapiens, UniProt P04798); experiment: Inhibition of human liver CYP1A1 expressed in Saccharomyces cerevisiae YY7 microsomal membranes using 7-ethoxyresorufin as substrate after 10 mins by fluorescence assay; assay type: ADME, Microsomal Membrane; method in brief: as §1
T2 sequence (P04798 whole entry): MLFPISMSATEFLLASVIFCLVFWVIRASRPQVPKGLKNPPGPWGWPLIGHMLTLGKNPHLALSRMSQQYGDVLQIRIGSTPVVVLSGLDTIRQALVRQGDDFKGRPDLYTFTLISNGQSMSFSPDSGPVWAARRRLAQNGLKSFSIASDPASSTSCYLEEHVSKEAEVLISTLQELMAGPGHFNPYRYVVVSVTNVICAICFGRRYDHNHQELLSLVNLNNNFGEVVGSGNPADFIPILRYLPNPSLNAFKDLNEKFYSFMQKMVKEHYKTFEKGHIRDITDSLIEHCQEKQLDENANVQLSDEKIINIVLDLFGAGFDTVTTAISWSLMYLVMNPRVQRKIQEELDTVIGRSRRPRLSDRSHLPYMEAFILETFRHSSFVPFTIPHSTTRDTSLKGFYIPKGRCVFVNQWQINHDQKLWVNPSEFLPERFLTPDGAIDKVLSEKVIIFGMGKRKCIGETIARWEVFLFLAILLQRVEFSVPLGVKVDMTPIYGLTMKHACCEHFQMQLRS

Cytochrome P450 1A2 = biological target: T3, Cytochrome P450 1A2 (Homo sapiens, UniProt P05177); experiment: Inhibition of human liver CYP1A2 expressed in Saccharomyces cerevisiae YY7 microsomal membranes using CEC as substrate after 10 mins by fluorescence assay; assay type: ADME, Microsomal Membrane; method in brief: as §1
T3 sequence (P05177 whole entry): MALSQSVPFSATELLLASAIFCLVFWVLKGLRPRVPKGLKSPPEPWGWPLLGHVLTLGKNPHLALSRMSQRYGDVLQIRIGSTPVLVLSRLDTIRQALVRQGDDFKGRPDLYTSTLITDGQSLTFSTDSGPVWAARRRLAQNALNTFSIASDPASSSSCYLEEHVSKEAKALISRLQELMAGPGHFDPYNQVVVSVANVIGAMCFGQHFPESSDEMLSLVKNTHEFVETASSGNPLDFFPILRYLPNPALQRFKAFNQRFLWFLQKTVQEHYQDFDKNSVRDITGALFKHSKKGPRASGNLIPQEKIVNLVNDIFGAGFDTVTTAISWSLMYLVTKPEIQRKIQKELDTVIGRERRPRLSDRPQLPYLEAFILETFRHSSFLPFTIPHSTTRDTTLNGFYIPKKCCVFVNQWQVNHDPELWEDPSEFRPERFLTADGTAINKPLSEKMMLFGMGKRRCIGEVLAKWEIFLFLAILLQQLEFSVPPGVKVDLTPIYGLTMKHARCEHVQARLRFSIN

Cytochrome P450 3A4 = Cytochrome P450 3A4 (Homo sapiens, UniProt P08684); experiment: Inhibition of human liver CYP3A4 expressed in Saccharomyces cerevisiae YY7 microsomal membranes using DBF as substrate after 10 mins by fluorescence assay; assay type: ADME, Microsomal Membrane
Cytochrome P450 3A4, sequence (P08684 whole entry): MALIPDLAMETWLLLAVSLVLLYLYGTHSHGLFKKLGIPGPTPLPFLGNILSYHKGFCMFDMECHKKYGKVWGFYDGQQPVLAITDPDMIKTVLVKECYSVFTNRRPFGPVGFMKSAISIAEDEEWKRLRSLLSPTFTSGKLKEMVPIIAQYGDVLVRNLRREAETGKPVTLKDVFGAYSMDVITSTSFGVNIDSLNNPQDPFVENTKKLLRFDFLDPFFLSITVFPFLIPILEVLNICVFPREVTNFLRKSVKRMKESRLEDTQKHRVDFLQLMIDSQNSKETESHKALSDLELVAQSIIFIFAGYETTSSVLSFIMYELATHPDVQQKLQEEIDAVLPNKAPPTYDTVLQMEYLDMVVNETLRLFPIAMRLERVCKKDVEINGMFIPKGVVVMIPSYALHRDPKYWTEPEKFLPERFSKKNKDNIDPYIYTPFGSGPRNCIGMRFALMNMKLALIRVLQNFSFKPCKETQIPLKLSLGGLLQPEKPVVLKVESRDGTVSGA

Cytochrome P450 2D6 = Cytochrome P450 2D6 (Homo sapiens, UniProt P10635); experiment: Inhibition of human liver CYP2D6 expressed in Saccharomyces cerevisiae YY7 microsomal membranes using EOMCC as substrate after 10 mins by fluorescence assay; assay type: ADME, Microsomal Membrane; method in brief: as §1
Cytochrome P450 2D6, sequence (P10635 whole entry): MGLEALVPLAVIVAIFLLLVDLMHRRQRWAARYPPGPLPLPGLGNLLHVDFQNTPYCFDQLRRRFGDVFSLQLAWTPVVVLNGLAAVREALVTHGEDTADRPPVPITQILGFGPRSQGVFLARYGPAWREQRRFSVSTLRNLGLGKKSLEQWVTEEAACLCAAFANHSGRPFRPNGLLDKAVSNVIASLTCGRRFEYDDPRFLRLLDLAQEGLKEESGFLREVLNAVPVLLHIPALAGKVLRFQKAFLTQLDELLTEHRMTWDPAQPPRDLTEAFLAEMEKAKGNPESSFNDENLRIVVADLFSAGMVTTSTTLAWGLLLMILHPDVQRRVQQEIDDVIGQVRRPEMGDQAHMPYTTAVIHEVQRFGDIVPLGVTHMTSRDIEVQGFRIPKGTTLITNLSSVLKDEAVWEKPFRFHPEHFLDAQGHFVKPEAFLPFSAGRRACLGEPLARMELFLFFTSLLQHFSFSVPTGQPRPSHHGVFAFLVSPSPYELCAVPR

Cytochrome P450 2C9 = Cytochrome P450 2C9 (Homo sapiens, UniProt P11712); experiment: Inhibition of human liver CYP2C9 expressed in Saccharomyces cerevisiae YY7 microsomal membranes using DBF as substrate after 10 mins by fluorescence assay; assay type: ADME, Microsomal Membrane
Cytochrome P450 2C9, sequence (P11712 whole entry): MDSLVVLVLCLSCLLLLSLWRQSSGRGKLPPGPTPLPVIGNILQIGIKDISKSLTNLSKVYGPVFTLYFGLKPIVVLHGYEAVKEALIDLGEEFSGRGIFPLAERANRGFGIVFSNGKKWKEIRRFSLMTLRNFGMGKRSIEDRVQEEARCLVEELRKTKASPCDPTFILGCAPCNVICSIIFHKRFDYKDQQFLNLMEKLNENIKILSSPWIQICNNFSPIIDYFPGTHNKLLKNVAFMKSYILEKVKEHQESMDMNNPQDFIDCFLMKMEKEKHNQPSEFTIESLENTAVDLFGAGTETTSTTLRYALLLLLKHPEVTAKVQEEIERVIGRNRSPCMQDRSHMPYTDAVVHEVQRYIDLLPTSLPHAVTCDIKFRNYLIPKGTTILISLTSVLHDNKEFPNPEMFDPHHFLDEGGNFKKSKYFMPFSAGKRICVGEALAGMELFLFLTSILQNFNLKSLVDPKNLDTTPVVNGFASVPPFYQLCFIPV

Cytochrome P450 2C19 = Cytochrome P450 2C19 (Homo sapiens, UniProt P33261); experiment: Inhibition of human liver CYP2C19 expressed in Saccharomyces cerevisiae YY7 microsomal membranes using DBF as substrate after 10 mins by fluorescence assay; assay type: ADME, Microsomal Membrane
Cytochrome P450 2C19, sequence (P33261 whole entry): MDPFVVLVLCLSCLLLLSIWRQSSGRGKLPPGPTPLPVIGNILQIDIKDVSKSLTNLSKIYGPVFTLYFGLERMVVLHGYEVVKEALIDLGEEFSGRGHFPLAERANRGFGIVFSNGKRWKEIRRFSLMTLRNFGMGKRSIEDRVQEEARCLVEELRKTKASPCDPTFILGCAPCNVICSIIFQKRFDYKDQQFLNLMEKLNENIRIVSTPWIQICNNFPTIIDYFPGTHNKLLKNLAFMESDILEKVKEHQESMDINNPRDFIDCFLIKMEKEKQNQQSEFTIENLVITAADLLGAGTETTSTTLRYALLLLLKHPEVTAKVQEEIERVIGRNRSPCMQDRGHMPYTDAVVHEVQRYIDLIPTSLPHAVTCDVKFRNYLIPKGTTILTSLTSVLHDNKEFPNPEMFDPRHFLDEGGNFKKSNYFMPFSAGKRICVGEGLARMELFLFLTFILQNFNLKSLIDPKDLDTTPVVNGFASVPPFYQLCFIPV

Cytochrome P450 1B1 [2] = biological target: T1, Cytochrome P450 1B1; experiment: Inhibition of human liver CYP1B1 expressed in Saccharomyces cerevisiae YY7 microsomal membranes at 5 to 10 uM using 7-ethoxyresorufin as substrate after 10 mins by fluorescence assay
Method in brief: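 Single-concentration screen on CYP1B1 yeast microsomes at 5 µM (10 µM per methods), with 7-ER under the regenerating-system endpoint format: 10 min at 37 °C. Percentage inhibition versus a DMSO control; each compound tested twice.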

Row | Structure (SMILES) | IC50 (Cytochrome P450 1B1 [1]) [µM] | IC50 (Cytochrome P450 1A1) [µM] | IC50 (Cytochrome P450 1A2) [µM] | IC50 (Cytochrome P450 3A4) [µM] | IC50 (Cytochrome P450 2D6) [µM] | IC50 (Cytochrome P450 2C9) [µM] | IC50 (Cytochrome P450 2C19) [µM] | inhibition (INH) (Cytochrome P450 1B1 [2])
1 | O=C(/C=C/c1cccc(O)c1)c1cccnc1 | 0.466 | 25 | 2.9 | – | – | – | – | Active
2 | COc1ccc(C(=O)/C=C/c2cccnc2)cc1OC | 0.176 | 3.1 | 0.705 | – | – | – | – | Active
3 | O=C(/C=C/c1cccnc1)c1cccc(Cl)c1 | 0.059 | 3.4 | 0.238 | 12.5 | 10.6 | > 20 | > 20 | Active
4 | O=C(/C=C/c1ccc(Cl)c(Cl)c1)c1cccnc1 | 0.096 | 2 | 0.624 | 15 | 10.2 | > 20 | > 20 | Active
5 | O=C(/C=C/c1cccnc1)c1ccc2ccc3cccc4ccc1c2c34 | 0.162 | 2.2 | 2.1 | – | – | – | – | Active
6 | COc1ccc(C(=O)/C=C/c2cccnc2)cc1 | 0.525 | 3.6 | 2.4 | – | – | – | – | Active
7 | COc1cc(/C=C/C(=O)c2cccnc2)cc(OC)c1OC | 0.349 | 0.288 | 0.515 | – | – | – | – | Active
8 | O=C(/C=C/c1ccncc1)c1ccc2ccccc2c1 | 0.187 | 0.907 | 0.3 | – | – | – | – | Active
9 | O=C(/C=C/c1cccnc1)c1cccc(Br)c1 | 0.064 | 2.6 | 0.162 | 14 | 8 | > 20 | > 20 | Active
10 | O=C(/C=C/c1ccccc1)c1cccnc1 | 0.077 | 31.8 | 4.7 | 11.1 | 8.2 | > 20 | > 20 | Active
11 | COc1ccc(/C=C/C(=O)c2cccnc2)cc1O | 0.112 | 2.6 | 1.7 | – | – | – | – | Active
12 | COc1cc(OC)cc(C(=O)/C=C/c2cccnc2)c1 | 0.106 | 0.879 | 0.306 | – | – | – | – | Active
13 | COc1cccc(C(=O)/C=C/c2cccnc2)c1 | 0.13 | 3.5 | 0.48 | – | – | – | – | Active
14 | O=C(/C=C/c1ccc(F)c(F)c1)c1cccnc1 | 0.12 | 11.8 | 0.86 | – | – | – | – | Active
15 | O=C(/C=C/c1cccnc1)c1cc2ccccc2c2ccccc12 | 0.133 | 0.058 | 0.669 | – | – | – | – | Active
16 | O=C(/C=C/c1cccnc1)c1ccc(-c2ccccc2)cc1 | 0.189 | 17 | 2.3 | – | – | – | – | Active
17 | COc1ccc(C(=O)/C=C/c2cccnc2)c(OC)c1 | 0.093 | 1.5 | 0.432 | 11 | 7.7 | > 20 | > 20 | Active
18 | COc1ccc(C(=O)/C=C/c2cccnc2)c(OC)c1OC | 0.137 | 5.3 | 0.176 | – | – | – | – | Active

These reach a lower IC50 (Cytochrome P450 1B1 [1]). Values come first.

Row | IC50 (Cytochrome P450 1B1 [1]) [µM] | IC50 (Cytochrome P450 1A1) [µM] | IC50 (Cytochrome P450 1A2) [µM] | IC50 (Cytochrome P450 3A4) [µM] | IC50 (Cytochrome P450 2D6) [µM] | IC50 (Cytochrome P450 2C9) [µM] | IC50 (Cytochrome P450 2C19) [µM] | inhibition (INH) (Cytochrome P450 1B1 [2]) | Structure (SMILES)
19 | 0.029 | 1.5 | 1.5 | 12 | 14 | > 20 | > 20 | Active | O=C(/C=C/c1ccc2c(c1)OCO2)c1cccnc1
20 | 0.031 | 0.297 | 0.168 | 11.8 | 8.8 | > 20 | > 20 | Active | COc1ccc(/C=C/C(=O)c2cccnc2)c(OC)c1OC
21 | 0.015 | 0.349 | 0.636 | 28 | 4.4 | > 20 | > 20 | Active | O=C(/C=C/c1cccnc1)c1ccc2ccccc2c1
22 | 0.019 | 1.4 | 0.258 | 53 | 1.1 | > 20 | > 20 | Active | COc1ccc(/C=C/C(=O)c2cccnc2)cc1OC
23 | 0.023 | 0.958 | 0.214 | 6 | 1.3 | > 20 | > 20 | Active | O=C(/C=C/c1cccnc1)c1cccc2ccccc12
24 | 0.015 | 4.7 | 0.22 | 1.52 | 1.74 | > 20 | > 20 | Active | COc1ccccc1/C=C/C(=O)c1cccnc1
25 | 0.048 | 0.122 | 1 | 26 | 12 | > 20 | > 20 | Active | O=C(/C=C/c1cccnc1)c1ccc2ccc3ccccc3c2c1
26 | 0.032 | 10.5 | 0.752 | 1.28 | 1 | > 20 | > 20 | Active | COc1cccc(/C=C/C(=O)c2cccnc2)c1
